Results from ChEMBL document CHEMBL1138488, “Synthesis and biological evaluation of 3,3-difluoropyridine-2,4(1H,3H)-dione and 3-deaza-3-fluorouracil base and nucleoside derivatives” (J Med Chem, 2009).
Active and inactive are the calls of the source. No cut-off for these calls is given here.

Tests used:
[1] = system: Human betaherpesvirus 5; assay: Antiviral activity against HCMV AD169 infected in HEL cells assessed as inhibition of virus-induced cytopathic effect at <=100 uM; assay type: functional, organism-based
Procedure, shortened: (§1)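 Confluent cell monolayers were inoculated with 100 CCID₅₀ of virus, and virus was adsorbed for 1 h. Residual virus was then removed and cells were incubated with serial compound concentrations ([…], ... µM). Cytopathicity was scored once it reached completion in untreated virus-infected control cultures.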

[2] = system: Vaccinia virus; assay: Antiviral activity against Vaccinia virus infected in HEL cells assessed as inhibition of virus-induced cytopathic effect at <=100 uM; assay type: functional, organism-based; settings: Orthopoxvirus vaccinia
[3] = system: Human alphaherpesvirus 2; assay: Antiviral activity against HSV2 strain G infected in HEL cells assessed as virus-induced cytopathic effect at <=100 uM; assay type: functional, organism-based
[4] = system: Moloney murine sarcoma virus; assay: Antiviral activity against Moloney sarcoma virus replication infected in mouse […] cells assessed as virus-induced transformation of cells at <=100 uM measured on day 6 postinfection; assay type: functional, organism-based
Procedure, shortened: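 Murine C3H/3T3 embryo fibroblasts were grown to confluency and infected with Moloney murine sarcoma virus at 75 focus-forming units. Compound concentrations were then added, and virus-induced transformation was examined microscopically at day 6 postinfection.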

[5] = system: Human betaherpesvirus 5; assay: Antiviral activity against HCMV Davis infected in HEL cells assessed as inhibition of virus-induced cytopathic effect at <=100 uM; assay type: functional, organism-based; procedure, shortened: as §1
[6] = system: Human alphaherpesvirus 3; assay: Antiviral activity against thymidine kinase expressing Varicella zoster virus Oka infected in human HEL cells assessed as inhibition of virus-induced cytopathic effect at <=100 uM; assay type: functional, organism-based; procedure, shortened: as §1
[7] = system: Human immunodeficiency virus 2; assay: Antiviral activity against HIV2 ROD replication in human CEM cells assessed as virus-induced giant cell formation at <=100 uM after 4 days; assay type: functional, organism-based; settings: CCRF-CEM
Procedure, shortened: (§2)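 CEM cells (~3 × 10⁵ cells/cm³) were infected with 100 CCID₅₀/mL of HIV-1(III_B) or HIV-2(ROD) and seeded into wells containing compound dilutions. After 4 days at 37 °C, virus-induced giant cell formation was examined microscopically.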

[8] = system: Vesicular stomatitis virus; assay: Antiviral activity against Vesicular stomatitis virus infected in human HeLa cells assessed as inhibition of virus-induced cytopathic effect at <=100 uM; assay type: functional, organism-based
[9] = Cytostatic activity against human Molt4/C8 cells after 3 days by Coulter counting analysis; assay type: ADME, cell-based, MOLT-4
Procedure, shortened: (§3)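 Molt4/C8 or CEM lymphocytes were seeded at 75000 cells per well with varying compound concentrations. Viable cells were counted by Coulter counter after 3 days. CC₅₀ is the concentration inhibiting cell proliferation by 50%.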

[10] = system: Human alphaherpesvirus 1; assay: Antiviral activity against acyclovir-resistant […] kinase-deficient HSV1 KOS infected in HEL cells assessed as virus-induced cytopathic effect at <=100 uM; assay type: functional, organism-based
[11] = Cytostatic activity against mouse L1210 cells after 2 days by Coulter counting analysis; assay type: ADME, cell-based
Procedure, shortened: (§4)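 Murine leukemia L1210 cells were seeded at 50000 cells per well with varying compound concentrations. Viable cell number was counted by Coulter counter after 2 days.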

[12] = system: Respiratory syncytial virus; assay: Antiviral activity against Respiratory syncytial virus infected in human HeLa cells assessed as inhibition of virus-induced cytopathic effect at <=100 uM; assay type: functional, organism-based; procedure, shortened: as §1
[13] = system: Human alphaherpesvirus 3; assay: Antiviral activity against thymidine kinase deficient Varicella zoster virus 07/1 infected in human HEL cells assessed as inhibition of virus-induced cytopathic effect at <=100 uM; assay type: functional, organism-based; procedure, shortened: as §1
[14] = system: Human respirovirus 3; assay: Antiviral activity against Parainfluenza virus type 3 infected in african green monkey Vero cells assessed as inhibition of virus-induced cytopathic effect at <=100 uM; assay type: functional, organism-based; procedure, shortened: as §1
[15] = Cytostatic activity against human CEM cells after 3 days by Coulter counting analysis; assay type: cell-based, CCRF-CEM; procedure, shortened: as §3
[16] = system: L1210; assay: Cytostatic activity against mouse L1210 cells at <=500 uM after 2 days by Coulter counting analysis; assay type: ADME, cell-based; settings: l1210, 48 h; procedure, shortened: as §4
[17] = system: Coxsackievirus B4; assay: Antiviral activity against Coxsackievirus B4 infected in human HeLa cells assessed as inhibition of virus-induced cytopathic effect at <=100 uM; assay type: functional, organism-based; procedure, shortened: as §1
[18] = system: Sindbis virus; assay: Antiviral activity against Sindbis virus infected in african green monkey Vero cells assessed as inhibition of virus-induced cytopathic effect at <=100 uM; assay type: functional, organism-based; procedure, shortened: as §1
[19] = system: Punta Toro virus; assay: Antiviral activity against Punta Toro virus infected in african green monkey Vero cells assessed as inhibition of virus-induced cytopathic effect at <=100 uM; assay type: functional, organism-based; procedure, shortened: as §1
[20] = system: Human alphaherpesvirus 1; assay: Antiviral activity against HSV1 KOS infected in HEL cells assessed as virus-induced cytopathic effect at <=100 uM; assay type: functional, organism-based
[21] = system: Mammalian orthoreovirus 3; assay: Antiviral activity against Reovirus 3 infected in african green monkey Vero cells assessed as inhibition of virus-induced cytopathic effect at <=100 uM; assay type: functional, organism-based
[22] = system: CCRF-CEM; assay: Cytostatic activity against human CEM cells at <=500 uM after 3 days by Coulter counting analysis; assay type: cell-based; settings: 72 h; procedure, shortened: as §3
[23] = system: Vesicular stomatitis virus; assay: Antiviral activity against Vesicular stomatitis virus infected in HEL cells assessed as inhibition of virus-induced cytopathic effect at <=100 uM; assay type: functional, organism-based
[24] = system: Human immunodeficiency virus 1; assay: Antiviral activity against HIV1 3B replication in human CEM cells assessed as virus-induced giant cell formation at <=100 uM after 4 days; assay type: functional, organism-based; settings: CCRF-CEM; procedure, shortened: as §2
[25] = Cytostatic activity against human Molt4/C8 cells at <=500 uM after 3 days by Coulter counting analysis; assay type: ADME, cell-based; settings: molt-4, 72 h; procedure, shortened: as §3

O=c1c(F)c(O)ccn1[C@@H]1O[C@H](CO)[C@@H](O)[C@H]1O
Activity [1]: inactive | Activity [2]: inactive | Activity [3]: inactive | Activity [4]: inactive | Activity [5]: inactive | Activity [6]: inactive | Activity [7]: inactive | Activity [8]: inactive | CC50 at 72 h [9]: 4.4 µM | Activity [10]: inactive | CC50 at 48 h [11]: 6.7 µM | Activity [12]: inactive | Activity [13]: inactive | Activity [14]: inactive | CC50 at 72 h [15]: 9.6 µM | Activity [16]: Not Active | Activity [17]: inactive | Activity [18]: inactive | Activity [19]: inactive | Activity [20]: inactive | Activity [21]: inactive | Activity [22]: Not Active | Activity [23]: inactive | Activity [24]: inactive | Activity [25]: Not Active

NC(=O)Cc1ccn([C@H]2C[C@H](O)[C@@H](CO)O2)c(=O)c1F
Activity [1]: inactive | Activity [2]: inactive | Activity [3]: inactive | Activity [4]: inactive | Activity [5]: inactive | Activity [6]: inactive | Activity [7]: inactive | Activity [8]: inactive | Activity [10]: inactive | Activity [12]: inactive | Activity [13]: inactive | Activity [14]: inactive | Activity [16]: Not Active | Activity [17]: inactive | Activity [18]: inactive | Activity [19]: inactive | Activity [20]: inactive | Activity [21]: inactive | Activity [22]: Not Active | Activity [23]: inactive | Activity [24]: inactive | Activity [25]: Not Active

C#CC1(O)C=CN([C@H]2C[C@H](O)[C@@H](CO)O2)C(=O)C1(F)F (some centres undefined)
Activity [1]: inactive | Activity [2]: inactive | Activity [3]: inactive | Activity [4]: inactive | Activity [5]: inactive | Activity [6]: inactive | Activity [7]: inactive | Activity [8]: inactive | Activity [10]: inactive | Activity [12]: inactive | Activity [13]: inactive | Activity [14]: inactive | Activity [16]: Not Active | Activity [17]: inactive | Activity [18]: inactive | Activity [19]: inactive | Activity [20]: inactive | Activity [21]: inactive | Activity [22]: Not Active | Activity [23]: inactive | Activity [24]: inactive | Activity [25]: Not Active
